Only some compounds are listed: those with a hit (about 3.1% of all), similar ones and a draw of the others.
HSP90 inh = inhibitors of HSP90 luciferase refolding in rabbit reticulocyte lysate | luciferase refolding luminescence, 3 h | inhibition, % at 5.6 µM | actives 0.91% (n = 290,000) | AID 1789;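 active = inhibition above the screen-wide mean plus 3 SD, computed separately per campaign, cut at about 16% in these data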;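 also: 0% = DMSO wells and 100% = 60 µM geldanamycin wells; inhibitors lower the luminescence because luciferase stays unfolded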
HSF-1 act = increases HSF-1 driven luciferase reporter signal; NIH3T3-HGL HSF-1 luciferase reporter, MG132, 8 h; 100% = twice DMSO control signal; activation, % at 9 µM; actives 1.7% (n = 300,000); AID 504408;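 active = mean replicate activation of at least 50% with a set share of replicates each reaching 50%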;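 also: 0% = median of the neutral control wells and 100% = twice that signal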
TbHK1 inh = blocks Trypanosoma brucei hexokinase 1 activity | recombinant TbHK1, G6PDH-coupled NADH A340 | inhibition, % at 10 µM | actives 0.11% (n = 220,000);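 active = inhibition of 50% or more in the single-dose primary screen; inactive = inhibition below 50%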
HSF1 inh = HSF1 inhibition; AID 2098; activity change, negative = inhibition, % at 7.5 µM (by protocol); NIH3T3-HGL HSE-luciferase, MG132-induced, luminescence 8 h; active compounds read low; actives 0.77% (n = 300,000);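 active = more than half of replicate wells show activity change below -50%, luminescence cut by over half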;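 also: luciferase reports HSF-1 transcriptional activity via heat shock element; 0% = median of DMSO wells and -100% = zero luminescence signal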
Hsp70 act = Hsp70 transcriptional activation, primary screen; HeLa Hsp70 promoter luciferase reporter, luminescence; scaled: vehicle 0, proteasome-inhibitor control 100%; activation, % at 10 µM; actives 0.04% (n = 200,000); AID 1203;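 active = activation above the mean across all tested compounds plus 3 SD, cutoff set per campaign, cut at about 5.5% in these data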;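 also: 100% = MG132 at 30 µM as the positive control and 0% = DMSO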
HKDC1 inh = HKDC1 (human) hexokinase inhibition; Q2TB90; recombinant HKDC1, G6PDH/diaphorase resazurin coupled fluorescence; inhibition, % at 20 µM; actives 0.16% (n = 340,000); AID 493160;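 active = inhibition above about 35% when tested at 20 µM, limit read from the data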;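 also: plate controls were DMSO wells with enzyme for no effect and DMSO wells lacking enzyme for full effect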
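Test system: HK5 enzyme. Quantity: 5 µg/mL HK5 final. Reagent: glucose and ATP substrates. Schedule: 90 min reaction incubation at room temperature, dark. Technique: resazurin-to-resorufin fluorescence via G6PDH and diaphorase coupling, 525/613 nm. Control set: DMSO wells with and without enzyme mix.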
* = called active by the depositor; ? = inconclusive; nt = no result given.

SMILES | HSP90 inh | HSF-1 act | TbHK1 inh | HSF1 inh | Hsp70 act | HKDC1 inh
CCCCCCSc1ccc([C@H]2N[C@@](C)(C(=O)OC)[C@H]3C(=O)N(CC)C(=O)[C@@H]23)cc1 | nt | 16 | nt | 8 | nt | 1
OCC1(CO)CCCC(CO)(CO)C1O | nt | nt | nt | nt | nt | -8
COc1cc(/C=C/C(=O)c2ccc3c(c2)OCCO3)cc(Br)c1OCC(=O)N(C)C | 2 | 243* | nt | 191 | nt | 14
O=C(O)c1ccccc1OC(C(=O)Nc1cc(Cl)cc(Cl)c1)c1ccccc1 (centres undefined) | 5 | 58* | nt | 14 | nt | -8
Cc1ccc(NC(=O)C2C3C=CC4(O3)C2C(=O)N(CCCN2CCCCC2)C4C(=O)NC2CCCCC2)cc1C (centres undefined) | 4 | 7 | nt | -2 | nt | 0
COc1cc(SC)ccc1C(=O)Nc1cccc(C)n1 | 0 | 34 | -8 | 23 | 0 | -1
CCOc1ccc2sc(NS(=O)(=O)c3ccc(OC)c(OC)c3)nc2c1 | -1 | 64* | 5 | 32 | 0 | -5
O=C(CCN1C(=O)/C(=C\c2ccccc2)SC1=S)Nc1ccc(C(=O)O)cc1 | 2 | 41 | nt | 2 | nt | 10
COc1ccc(C[C@H]2CN3C(=NC[C@@H]3Cc3ccccc3)N2CCNC(=O)c2ccc(C)c(Br)c2)cc1 | 17* | 26 | 20 | 6 | 0 | -2
COc1cc(/C=C(/C(=O)c2cccs2)c2nc3ccccc3[nH]2)cc(OC)c1O | 4 | 351* | -30 | 268 | 1 | 19
CCOC(=O)c1c(C)[nH]c(C(=O)OCc2ccccc2)c1C | 3 | 62* | nt | 46 | nt | 0
O=C(N/N=C/c1cn(-c2ccccc2)nc1-c1cccs1)c1ccncc1 | 2 | 27 | -19 | 10 | 0 | -5
CCc1c(C2(O)CCCCC2)[nH]c2ccc(C(F)(F)F)cc12 | 0 | -23 | nt | -3 | nt | 4
CCn1c(CN2CCN(C(c3ccccc3)c3ccccc3)CC2)nc2c1c(=O)n(C)c(=O)n2C | 3 | 9 | nt | 5 | nt | -2
CC(C)CC(=O)NC(NC(=O)CC(C)C)c1cccc([N+](=O)[O-])c1 | -1 | -77 | 7 | -70* | -1 | 0
CS/C(Nc1cc(Cl)ccc1Cl)=C(/C#N)C(=O)c1ccco1 | 2 | 54* | -7 | 27 | nt | 6
CCc1ccc(N2C(=O)C3C4CCC(C4=C(C)C)C3C2=O)cc1 (centres undefined) | -2 | 5 | -6 | -7 | 0 | -6
Cc1cnc(NC(=O)c2nn(C)cc2[N+](=O)[O-])s1 | 7 | 150* | -18 | 139 | 0 | -9
COc1cccc(CNCCNC(=O)c2nonc2N)c1 | -1 | 12 | 1 | 3 | 0 | -2
CCCc1cc(=O)[nH]c(SCc2nc3ccccc3s2)n1 | 0 | 62* | -1 | 19 | 0 | -6
O=C(Nc1cccc(O)c1)c1cc(-c2ccco2)on1 | 17* | -3 | -4 | 13 | 0 | 11
CCN1CCCC1CNCc1cc(OC)c(OC)c(OC)c1 (centres undefined) | 1 | -1 | -7 | -9 | 0 | 12
Cc1ccc(NC(=O)COc2coc(CN3CCc4ccccc4C3)cc2=O)c(C)c1 | nt | 1 | nt | 3 | nt | -5
N#CCCN1CCN(C(=S)c2ccc(-c3cccc(Cl)c3)o2)CC1 | 3 | ? | -36 | 19 | 0 | -4
c1ccc2[nH]c(-c3ccncc3)nc2c1 | -4 | 12 | -10 | 8 | 0 | -7
SMILES | HSP90 inh | HSF-1 act | TbHK1 inh | HSF1 inh | Hsp70 act | HKDC1 inh
COc1cc(SC)ccc1C(=O)Nc1ccon1 | 3 | 39 | -2 | 6 | 0 | 0
Cc1ccc(-n2c(C)cc(C(=O)CSc3nncs3)c2C)cc1 | 1 | 67* | -1 | 39 | 0 | -9
O=c1c(-c2ccccc2)c1-c1ccccc1 | 20* | -3 | nt | 13 | 0 | nt
COc1cc2[nH]c(=S)nc(NCc3cccs3)c2cc1OC | -2 | 123* | -9 | 61 | 0 | -8
O=S(=O)(Nc1cccc2ccccc12)c1ccccc1 | -3 | 61* | -4 | 52 | nt | 12
CCN(CC)c1ccc(/C=C2/C(=O)N(c3ccc([N+](=O)[O-])cc3)N=C2N2CCOCC2)cc1 | 2 | 92* | 0 | 41 | 0 | nt
Cc1ccc(/C=C/C(=O)Nc2nccs2)o1 | 4 | 62* | -60 | 33 | 0 | -5
COc1ccc(C)cc1-n1c(SCC(=O)Nc2cccc(C(=O)O)c2)nc2ccccc2c1=O | 1 | 75* | -14 | 28 | nt | -2
Cc1cccc(NC(=O)C2CCN(S(=O)(=O)c3ccc4c(c3)NC(=O)CO4)CC2)c1C | 0 | 73* | nt | 24 | nt | -4
CC(=O)N(Cc1c(C)nn(-c2ccccc2)c1Cl)c1ccc(Cl)cc1 | 1 | 6 | -1 | 6 | 0 | 2
CCCCNC(=S)N(Cc1ccco1)Cc1cc2cc3c(cc2[nH]c1=O)OCCO3 | 1 | 156* | 16 | 132 | 0 | -8
S=C(Nc1ccc(-c2nc3ccccc3[nH]2)cc1)Nc1cccnc1 | 1 | 59* | nt | 21 | nt | 5
Cc1ccccc1Oc1cc(NC(=O)Cn2cnc([N+](=O)[O-])c2)cc([N+](=O)[O-])c1 | 4 | 75* | -7 | 28 | 0 | -5
CCOc1cc(N2CCOCC2)c(OCC)cc1NC(=O)c1cc(S(=O)(=O)N2CCOCC2)ccc1Cl | nt | nt | nt | nt | nt | 10
C[C@H](CO)N1C[C@H](C)[C@@H](CN(C)S(=O)(=O)c2cn(C)cn2)Oc2ccc(NC(=O)C3CCCCC3)cc2C1=O | nt | nt | nt | nt | nt | -8
Cc1cc(C)n(Cc2ccc(NC(=O)c3nn(C)cc3[N+](=O)[O-])cc2)n1 | 1 | 131* | -10 | 69 | 0 | 2
CC(Oc1ccc2cc(-c3ccccc3)c(=O)oc2c1)C(=O)NCC1CCC(C(=O)O)CC1 (centres undefined) | -3 | -4 | nt | 4 | nt | 1
Cc1ccccc1CN1CCN(c2nc3ccccc3s2)CC1 | 5 | 81* | nt | 43 | nt | -3
COc1cccc(C(C)=C2SC(=S)NC2=O)c1 | nt | nt | nt | nt | nt | 5
COc1cc(NC(=O)CSc2nnnn2-c2ccccc2)cc(OC)c1OC | 2 | -73 | 1 | -64* | 0 | -4
COCCCN(C(=O)Cc1ccc(S(=O)(=O)N2CCOCC2)s1)c1c(N)n(Cc2ccccc2)c(=O)[nH]c1=O | nt | nt | nt | nt | nt | -2
O=C(CC1C=Cc2ccccc2N1C(=O)c1ccccc1)c1ccccc1 (centres undefined) | 1 | 71* | -9 | 24 | nt | -1
O=C(COc1ccccc1Cl)NNC(=O)c1ccc2c(=O)n3c(nc2c1)CCC3 | nt | nt | nt | nt | nt | -6
O=C(COc1ccccc1Cc1ccccc1)Nc1cccnc1 | nt | nt | nt | nt | nt | 10
Cn1cnnc1SCc1ccc(C(=O)N/N=C(/CCC(=O)O)c2ccc(C(C)(C)C)cc2)cc1 | nt | nt | nt | nt | nt | -7
